From paper PMC7649109 (International Journal for Parasitology: Drugs and Drug …, 2020)
“And” between values parts separate entries of the source, which are not always exact repeats. Equal values may be shown once. Read-outs that look alike come from different tables or passages of the source.

How the values were obtained:
[1] = system: Trypanosoma congolense IL3000; experiment: resazurin viability assay, T. congolense IL3000 bloodstream forms; assay type: cell-based
Procedure, shortened: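 Bloodstream-form parasites were grown in MEM base with 10% goat serum, 14 μL/L β-mercaptoethanol, glutamine and antibiotics at 34 °C/5% CO2. Cells at 5 × 10^4/well were exposed to 23 doubling dilutions plus no-drug controls, with DMSO held at 1% (v/v) per well, for 48 h. Resazurin was then added for a further 24 h. EC50 is the mean ± SEM of ≥3 independent determinations.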

[2] = system: Trypanosoma congolense 6C3; experiment: resazurin viability assay, diminazene-resistant T. congolense clone 6C3; assay type: cell-based; conditions: for RF (Resistance factor): Table 6; for EC50: Trypanosoma congolense, T. congolense 6C3
Procedure, shortened: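 IL3000 and diminazene-resistant 6C3 T. congolense bloodstream forms grown in MEM base with 10% goat serum, 14 μL/L β-mercaptoethanol, glutamine and antibiotics at 34 °C/5% CO2. 5 × 10^4 cells/well exposed to 23 doubling dilutions (1% v/v DMSO) plus no-drug controls for 48 h, then resazurin for a further 24 h. EC50 from ≥3 independent determinations. RF = […]; unpaired two-tailed t-test versus IL3000.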

[3] = cytotoxicity, resazurin assay on U937 cell line; assay type: cell-based, human; conditions: human, U937 cells
U937 cell line = experiment: cytotoxicity, resazurin assay on U937 cell line; assay type: cell-based, human
T. brucei S427WT = experiment: resazurin viability assay, T. brucei s427 wild-type bloodstream forms; assay type: cell-based; conditions: Trypanosoma brucei
Procedure, shortened: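 Bloodstream forms grown in complete HMI-9 with 10% fetal bovine serum at 37 °C/5% CO2. 2 × 10^4 cells/well were exposed for 48 h to 23 doubling dilutions of the test compound or extract, with no-drug controls and 1% (v/v) DMSO per well. Resazurin was then added for a further 24 h. EC50 is the mean ± SEM of at least 3 independent determinations.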

T. brucei B48 = experiment: resazurin viability assay, multi-drug resistant T. brucei B48; assay type: cell-based, Trypanosoma brucei; conditions: for RF (Resistance factor): Table 5; for RF (Resistance factor) / R. F (Resistance factor): B48 versus s427 WT; for EC50: Trypanosoma brucei; for R. F (Resistance factor): Table 1
Procedure, shortened: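 s427 wild-type and B48 T. b. brucei bloodstream forms cultured in HMI-9 with 10% FBS at 37 °C/5% CO2. Wells of 2 × 10^4 cells received 23 doubling dilutions (1% v/v DMSO) plus no-drug controls for 48 h, followed by resazurin and 24 h more incubation. EC50 from ≥3 independent determinations. […]; unpaired two-tailed t-test versus s427.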

[4] = cytotoxicity, resazurin assay on RAW 246.7 cell line; assay type: cell-based, murine; conditions: mouse, RAW 264.7 macrophage cells (also printed RAW 246.7)
RAW 246.7 cell line = experiment: as above; assay type: cell-based, murine
[5] = read-out: EC50, AVG ± SEM, Table 2, control, footnote b: EC50 in μM
[6] = read-out: EC50, AVG ± SEM, Table 6, purified compounds, n = 3
[7] = read-out: EC50, AVG ± SEM, Table 5, purified compounds, T. b. brucei s427 WT, n = 3
[8] = read-out: EC50, AVG ± SEM, Table 5, purified compounds, T. b. brucei B48, n = 3

For `N=C(N)c1ccc(/N=N/Nc2ccc(C(=N)N)cc2)cc1` [Diminazene], the EC50 [1, 5] was 0.2 ± 0.03 µM, the EC50 [1, 6] was 0.15 ± 0.03 µM and the “R. F (Resistance factor)” value ([2]; Table 2, 6C3 versus IL3000) was 7.75. For the same compound, the “RF (Resistance factor)” value ([2]; 6C3 versus IL3000) was 9.81, the “RF (Resistance factor)” value ([2]; 6C3 versus IL3000, listed as diminazene) was 9.8 and the EC50 [2, 5] was 1.51 ± 0.09 µM. For the same compound, the EC50 [2, 6] was 1.45 ± 0.04 µM.

In the case of `C=CC(C)(C)c1c(O)cc2c(c1O)C(=O)C[C@@H](c1ccc(O)cc1)O2` [Compound 2, 6-(1,1-dimethylallyl)naringenin], the EC50 at 24 h [3] is reported as 51.2 µg/mL and 150 µM, the “Selectivity Index (SI) Tbb427 WT” value (U937 cell line; EC50 (U937)/EC50 (T. b. brucei 427 WT)) is reported as 22.8 and the “Selectivity Index (SI) TcoIL3000” value (U937 cell line; EC50 (U937)/EC50 (T. congolense IL3000)) is reported as 9.0. For the same compound, the EC50 [1, 6] was 7.35 µg/mL and 21.6 µM, the “RF (Resistance factor)” value ([2]; 6C3 versus IL3000) was 0.77 and the EC50 [2, 6] was 5.69 µg/mL and 16.7 µM. For the same compound, the EC50 (T. brucei S427WT; [7]) was 2.24 µg/mL and 6.58 µM, the “RF (Resistance factor)” value (T. brucei B48) was 1.02 and the EC50 (T. brucei B48; [8]) was 2.28 µg/mL and 6.69 µM. For the same compound, the EC50 at 24 h [4] was 79.9 µg/mL and 235 µM, the “Selectivity Index (SI) Tbb427 WT” value (RAW 246.7 cell line; EC50 (RAW 246.7)/EC50 (T. b. brucei 427 WT)) was 35.7 and the “Selectivity Index (SI) TcoIL3000” value (RAW 246.7 cell line; EC50 (RAW 246.7)/EC50 (T. congolense IL3000)) was 14.0.

For `N=C(N)c1ccc(OCCCCCOc2ccc(C(=N)N)cc2)cc1` [Pentamidine], the EC50 (T. brucei S427WT; read-out: EC50, AVG ± SEM, Table 1, control, footnote b: EC50 in μM, T. brucei s427 WT) was 0.0031 ± 0.0003 µM, the EC50 (T. brucei S427WT; [7]) was 0.0034 ± 0.0004 µM and the “R. F (Resistance factor)” value (T. brucei B48) was 157.84. The “R. F (Resistance factor)” value (T. brucei B48; listed as pentamidine) was 158, the “RF (Resistance factor)” value (T. brucei B48) was 144.08 and the “RF (Resistance factor)” value (T. brucei B48; listed as pentamidine) was 144. The EC50 (T. brucei B48; read-out: EC50, AVG ± SEM, Table 1, control, footnote b: EC50 in μM, T. brucei B48) was 0.482 ± 0.02 µM and the EC50 (T. brucei B48; [8]) was 0.493 ± 0.04 µM.
